The nature of data set [1]: folding enthalpy; higher = less favourable; fluorescence melt of hairpins on a sequencing array, two-state fit. Particulars: sodium 0.088 M. The essentials:
(§1)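 Folding enthalpy and melting temperature were estimated with bootstrapped two-state fits and combined across four replicates by inverse-variance weighting, with fitted temperatures raised by 9.35 °C to match UV melts. The data were Cy3 fluorescence of library hairpins, with annealed Cy3 and quencher oligos, on a sequenced MiSeq flow cell in 50 mM Na-HEPES pH 8.0, 25 mM NaCl, imaged in 2.5 °C steps up to 60 °C and normalised to pre-quench Cy3 and control constructs.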

Data set [2] can be described thus: melting temperature; fluorescence melt of hairpins on a sequencing array, two-state fit, raised by 9.35 °C to match UV melts. Particulars: sodium 0.088 M. In outline:
as §1

As for GTCCTAGGAAACTAGGAC (((((((....))))))), in data set [1], the folding enthalpy is -51 kcal/mol. The Tm in data set [2] turned out to be 57.2 °C.

Regarding GTCCTCCGAAAGGACGAC (((.(((....))).))), in data set [1], the folding enthalpy is -26.1 kcal/mol. The Tm in data set [2] worked out at 49.7 °C.

Consider GTCCTCGAAAGAGACGAC ((((((....)))..))), for which the folding enthalpy in data set [1] was -20 kcal/mol. Further, in data set [2], the Tm turned out to be 42 °C.

Turning to GTCCTCGAAAGAGATGAC ((((((....)))..))), in data set [1], the folding enthalpy is -16.2 kcal/mol. Besides, in data set [2], the Tm is 33.4 °C.

GTCCTCGAAAGAGCGAC ((((((....))).))): in data set [1], the folding enthalpy was -21.4 kcal/mol. In addition, the Tm in data set [2] was found to be 45.4 °C.

Take GTCCTCGAAAGAGTAGAC ((((((....)))..))): the folding enthalpy in data set [1] was -19.8 kcal/mol. In addition, the Tm in data set [2] is 35.9 °C.

For the sequence GTCCTCTCGAAAGAGGAC (((..(((....)))))), the folding enthalpy in data set [1] was -36.2 kcal/mol. Also, the Tm in data set [2] worked out at 58.5 °C.

In the case of GTCCTGCCGAAAGGCGAC (((..(((....)))))), the folding enthalpy in data set [1] was -9.38 kcal/mol. In addition, the Tm in data set [2] came to 33.2 °C.

Regarding GTCCTGGAAACAGGAC ((((((....)))))), the folding enthalpy in data set [1] is -38.6 kcal/mol. Further, the Tm in data set [2] is 63 °C.

For GTCCTGGGAAACCAAGAC (((.(((....))).))), the folding enthalpy in data set [1] is -22.4 kcal/mol. Further, in data set [2], the Tm turned out to be 34.5 °C.

Take GTCCTGGGAAACTGGGAC ((((..(....)..)))): in data set [1], the folding enthalpy was -26.5 kcal/mol. In data set [2], the Tm is 44.8 °C.

Take GTCCTTGGAAACAAGGAC (((((((....))))))): the folding enthalpy in data set [1] was -38.8 kcal/mol. The Tm in data set [2] came to 59.8 °C.

As for GTCCTTGGAAACAAGGGC (.(((((....))))).), in data set [1], the folding enthalpy is -36.7 kcal/mol. For the same sequence, in data set [2], the Tm turned out to be 52.3 °C.

Regarding GTCCTTGGAAACAGGGAC ((((.((....)).)))), the folding enthalpy in data set [1] was -33 kcal/mol. Moreover, in data set [2], the Tm is 46.4 °C.

Consider GTCCTTGGAAACGAGGAC (((((.(....).))))), for which the folding enthalpy in data set [1] is -40.8 kcal/mol. The Tm in data set [2] was determined as 50.7 °C.

Regarding GTCGAACGAAAGTTGAC (((.(((....)))))), the folding enthalpy in data set [1] is -23.4 kcal/mol. In data set [2], the Tm is 46.3 °C.

Take GTCGAACGAAAGTTTGAC (((.(((....))).))): the folding enthalpy in data set [1] was -42.2 kcal/mol. The Tm in data set [2] was 54.5 °C.

GTCGAAGAAATTCGAC ((((((....)))))): the folding enthalpy in data set [1] was -35.6 kcal/mol. The Tm in data set [2] worked out at 56.2 °C.

GTCGAAGCGAAAGCTGAC (((..(((....)))))): the folding enthalpy in data set [1] is -14.8 kcal/mol. The Tm in data set [2] turned out to be 46.5 °C.

Regarding GTCGAAGGAAACTTTGGC (.(.(((....))).).), the folding enthalpy in data set [1] was -22.4 kcal/mol. Also, the Tm in data set [2] was found to be 29.9 °C.

Regarding GTCGACACGAAAGTGGAC (((..(((....)))))), in data set [1], the folding enthalpy is -13.9 kcal/mol. Besides, the Tm in data set [2] worked out at 41.2 °C.

As for GTCGACGAAAGTCGGAC ((((((....))).))), the folding enthalpy in data set [1] is -14.3 kcal/mol. Moreover, the Tm in data set [2] came out at 58.1 °C.

With GTCGACGCGAAAGCGGAC (((..(((....)))))), in data set [1], the folding enthalpy is -12.8 kcal/mol. In data set [2], the Tm came to 45.4 °C.

Turning to GTCGACGGAAACGTCAAC ((.((((....)))).)), the folding enthalpy in data set [1] is -15.6 kcal/mol. Also, the Tm in data set [2] was 43.5 °C.

For the sequence GTCGACGGAAACGTCGGC (.(((((....))))).), the folding enthalpy in data set [1] is -22.3 kcal/mol. Besides, the Tm in data set [2] amounted to 64.8 °C.

Regarding GTCGACGGAAACGTTGAC (((.(((....))).))), the folding enthalpy in data set [1] is -45.5 kcal/mol. Also, in data set [2], the Tm is 56.3 °C.

On to GTCGACTCGAAAGAGGAC (((..(((....)))))), for which the folding enthalpy in data set [1] is -16.9 kcal/mol. For the same sequence, the Tm in data set [2] turned out to be 35.6 °C.

For the sequence GTCGATGGAAACATTGAC (((.(((....))).))), the folding enthalpy in data set [1] is -36.2 kcal/mol. Besides, the Tm in data set [2] amounted to 48.3 °C.

Turning to GTCGATTCGAAAGAAGAC (((..(((....)))))), in data set [1], the folding enthalpy was -13 kcal/mol. Also, the Tm in data set [2] came out at 29.7 °C.

As for GTCGCACCGAAAGGTGAC (((..(((....)))))), in data set [1], the folding enthalpy is -8.3 kcal/mol. The Tm in data set [2] is 35 °C.

Take GTCGCACGAAAGTGAGAC (((.(((....))).))): in data set [1], the folding enthalpy was -30.6 kcal/mol. In addition, the Tm in data set [2] was found to be 59.5 °C.

For GTCGCAGGAAACTACGAC ((((.((....)).)))), in data set [1], the folding enthalpy was -32.1 kcal/mol. For the same sequence, the Tm in data set [2] is 46.3 °C.

GTCGCAGGAAACTGCAAC ((.((((....)))).)): the folding enthalpy in data set [1] was -16.7 kcal/mol. Moreover, the Tm in data set [2] was determined as 41.1 °C.

Take GTCGCCACGAAAGTGGAC (((..(((....)))))): the folding enthalpy in data set [1] is -9.49 kcal/mol. Further, the Tm in data set [2] came to 35.7 °C.

Consider GTCGCCCCGAAAGGGGAC (((..(((....)))))), for which the folding enthalpy in data set [1] was -9.73 kcal/mol. For the same sequence, the Tm in data set [2] turned out to be 40.1 °C.

Consider GTCGCCGAAAGGCAAGAC ((((((....)))..))), for which the folding enthalpy in data set [1] was -15.4 kcal/mol. Further, the Tm in data set [2] came out at 49.8 °C.

(Values after the array DNA melting data of Ke et al. (doi:10.1101/2024.01.08.574731).)
